This is an account of results in ChEMBL document CHEMBL1136304, “Synthesis and structure-activity relationships of thieno[2,3-d]pyrimidine-2,4-dione derivatives as potent GnRH receptor antagonists” (Bioorg Med Chem Lett, 2003).

Tested on in the first series: not listed separately
The experiment in a line: Partition coefficient (logP). It counts as physicochemical. The conditions noted are these: octanol/water.
Compound `CONC(=O)Nc1ccc(-c2sc3c(c2CN(C)Cc2ccccc2)c(=O)n(-c2ccccc2)c(=O)n3Cc2c(F)cccc2F)cc1` [SUFUGOLIX] showed a lipophilicity (logP) of 6.5.

Tested on in another series: not listed separately
The experiment in a line: pKa value was determined. It counts as physicochemical.
Settings: not given
`CONC(=O)Nc1ccc(-c2sc3c(c2CN(C)Cc2ccccc2)c(=O)n(-c2ccccc2)c(=O)n3Cc2c(F)cccc2F)cc1` [SUFUGOLIX]: the pKa is 5.

The target in the next series is T1, Gonadotropin-releasing hormone receptor (Rattus norvegicus, UniProt P30969).
T1 sequence (P30969 whole entry): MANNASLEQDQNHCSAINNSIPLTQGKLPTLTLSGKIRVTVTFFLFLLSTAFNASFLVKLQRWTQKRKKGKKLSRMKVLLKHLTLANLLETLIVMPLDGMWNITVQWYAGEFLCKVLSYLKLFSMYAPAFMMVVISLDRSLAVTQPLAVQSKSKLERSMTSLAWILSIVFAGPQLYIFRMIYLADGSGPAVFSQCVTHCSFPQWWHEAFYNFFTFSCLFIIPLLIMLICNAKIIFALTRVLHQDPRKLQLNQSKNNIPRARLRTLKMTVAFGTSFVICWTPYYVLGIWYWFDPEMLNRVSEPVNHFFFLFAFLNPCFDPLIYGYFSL
The experiment in a line: Binding affinity towards rat Gonadotropin-releasing hormone receptor.
Settings: not given
Take `Cc1cc(-c2c(OCC[C@@H]3CCN3)c3cc(C(=O)Nc4ccncn4)c(Cl)cc3[nH]c2=O)cc(C)c1C`: the IC50 was found to be 0.004 µM.

In the next series the target is T2, Gonadotropin-releasing hormone receptor (Homo sapiens, UniProt P30968).
T2 sequence (P30968 whole entry): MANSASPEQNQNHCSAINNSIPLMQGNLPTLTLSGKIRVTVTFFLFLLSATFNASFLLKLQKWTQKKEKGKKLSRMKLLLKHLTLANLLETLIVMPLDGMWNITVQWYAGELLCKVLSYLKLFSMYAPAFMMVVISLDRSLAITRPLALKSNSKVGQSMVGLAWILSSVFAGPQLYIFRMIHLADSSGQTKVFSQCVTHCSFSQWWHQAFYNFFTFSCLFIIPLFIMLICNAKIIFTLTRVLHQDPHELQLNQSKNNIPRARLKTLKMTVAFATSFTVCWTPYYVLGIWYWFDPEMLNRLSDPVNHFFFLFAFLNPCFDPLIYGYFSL
The experiment in a line: Binding affinity towards human gonadotropin-releasing hormone receptor.
Settings: not given
A digest of the protocol:
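Cloned human GnRH receptor stably expressed in HEK293 cells, binding measured in a 96-well filtration format. Results expressed as Ki. Key compounds were run in 3–8 independent experiments.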
`CN(CCc1ccccc1)Cc1c(-c2ccc([N+](=O)[O-])cc2)sc2c1c(=O)n(-c1ccccc1)c(=O)n2Cc1c(F)cccc1F` came in with a Ki of 0.17 µM.
Same read-out and setting: in the case of `CN(Cc1ccccc1)Cc1c(-c2ccc(NC(=O)C(F)(F)F)cc2)sc2c1c(=O)n(-c1ccccc1)c(=O)n2Cc1c(F)cccc1F` it was 0.016 µM.
Still for that read-out and setting: in the case of `CN(C)Cc1c(-c2ccc([N+](=O)[O-])cc2)sc2c1c(=O)n(-c1ccccc1)c(=O)n2Cc1c(F)cccc1F` it was 0.64 µM; in that of `CN(Cc1ccccc1)Cc1c(-c2ccc([N+](=O)[O-])cc2)sc2c1c(=O)n(-c1ccccc1)c(=O)n2Cc1c(F)cccc1F`, 0.18 µM.
Same read-out and setting: in the case of `CC(C)C(=O)Nc1ccc(-c2sc3c(c2CN(C)Cc2ccccc2)c(=O)n(-c2ccccc2)c(=O)n3Cc2c(F)cccc2F)cc1` it was 0.0029 µM; in that of `CC(C)Nc1ccc(-c2sc3c(c2CN(C)Cc2ccccc2)c(=O)n(-c2ccccc2)c(=O)n3Cc2c(F)cccc2F)cc1`, 0.088 µM; in that of `CN(Cc1ccccc1)Cc1c(-c2ccc(N(C)C)cc2)sc2c1c(=O)n(-c1ccccc1)c(=O)n2Cc1c(F)cccc1F`, 0.061 µM.
In turn, `CN(Cc1ccccn1)Cc1c(-c2ccc([N+](=O)[O-])cc2)sc2c1c(=O)n(-c1ccccc1)c(=O)n2Cc1c(F)cccc1F` came in with a Ki of 0.009 µM.
The same measure, in the same setting: under `CN(Cc1ccccc1)Cc1c(-c2ccc(N)cc2)sc2c1c(=O)n(-c1ccccc1)c(=O)n2Cc1c(F)cccc1F` stands 0.036 µM; under `O=c1c2c(CN3CCNCC3)c(-c3ccc([N+](=O)[O-])cc3)sc2n(Cc2c(F)cccc2F)c(=O)n1-c1ccccc1`, 0.46 µM.
The same measure, in the same setting: under `CC(=O)Nc1ccc(-c2sc3c(c2CN(C)Cc2ccccc2)c(=O)n(-c2ccccc2)c(=O)n3Cc2c(F)cccc2F)cc1` stands 0.0041 µM.
Still for that read-out and setting: in the case of `CCNc1ccc(-c2sc3c(c2CN(C)Cc2ccccc2)c(=O)n(-c2ccccc2)c(=O)n3Cc2c(F)cccc2F)cc1` it was 0.011 µM.
`CN(Cc1ccccc1)Cc1c(-c2ccc(NC(=O)CN)cc2)sc2c1c(=O)n(-c1ccccc1)c(=O)n2Cc1c(F)cccc1F` yielded an inhibitory constant (Ki) of 0.15 µM.
On the same count and under the same terms, in the case of `CN(Cc1ccccc1)Cc1c(-c2ccc(NC(=O)CCCN)cc2)sc2c1c(=O)n(-c1ccccc1)c(=O)n2Cc1c(F)cccc1F` it was 0.3 µM.
On the same count and under the same terms, under `CC(C)CNc1ccc(-c2sc3c(c2CN(C)Cc2ccccc2)c(=O)n(-c2ccccc2)c(=O)n3Cc2c(F)cccc2F)cc1` stands 0.017 µM; under `C[C@H](N)C(=O)Nc1ccc(-c2sc3c(c2CN(C)Cc2ccccc2)c(=O)n(-c2ccccc2)c(=O)n3Cc2c(F)cccc2F)cc1`, 0.043 µM; under `CCN(CC)CCN(C)Cc1c(-c2ccc([N+](=O)[O-])cc2)sc2c1c(=O)n(-c1ccccc1)c(=O)n2Cc1c(F)cccc1F`, 0.076 µM.
On the same count and under the same terms, in the case of `CCCCN(C)Cc1c(-c2ccc([N+](=O)[O-])cc2)sc2c1c(=O)n(-c1ccccc1)c(=O)n2Cc1c(F)cccc1F` it was 0.27 µM.
`CN(CCc1ccccn1)Cc1c(-c2ccc([N+](=O)[O-])cc2)sc2c1c(=O)n(-c1ccccc1)c(=O)n2Cc1c(F)cccc1F` registered a Ki of 0.0006 µM.
The same measure, in the same setting: under `COCCN(C)Cc1c(-c2ccc([N+](=O)[O-])cc2)sc2c1c(=O)n(-c1ccccc1)c(=O)n2Cc1c(F)cccc1F` stands 0.17 µM.
Compound `CN(Cc1ccccc1)Cc1c(-c2ccc(NC(=O)CCN)cc2)sc2c1c(=O)n(-c1ccccc1)c(=O)n2Cc1c(F)cccc1F` registered an inhibition constant (Ki) of 0.36 µM.
`CC(C)CC(N)C(=O)Nc1ccc(-c2sc3c(c2CN(C)Cc2ccccc2)c(=O)n(-c2ccccc2)c(=O)n3Cc2c(F)cccc2F)cc1` (single isomer, unassigned) yielded an inhibition constant Ki of 0.058 µM.
